Experimental data reported in ChEMBL document CHEMBL1151420 (Antimicrob Agents Chemother, 2007).
In brackets after ≈: the same amount, converted by molar mass.

How the values were obtained:
Equid alphaherpesvirus 1 = assay: Antiviral activity against EHV1 assessed as inhibition of plaque formation; format: functional, organism-based
Equus caballus [1] = species: Equus caballus; assay: Renal toxicity in horse assessed as changes in urea level; format: organism-based; conditions: in vivo
In short: (§1)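 Blood was drawn once daily on the day before, the day of, and the day after drug administration. Plasma urea and creatinine were measured to assess kidney function.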

Equus caballus [2] = species: Equus caballus; assay: Renal toxicity in horse assessed as changes in creatinine level; format: organism-based; conditions: in vivo; in short: as §1
[3] = Plasma concentration in horse at 20 mg/kg, po administered as single dose after 5 hrs; format: ADME, organism-based, Equus caballus; parameters: dose 20 mg/kg, route oral
In short: (§2)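 Single 20 mg/kg dose of crushed tablets suspended in 100 ml tap water, given by nasogastric tube and flushed with at least 200 ml water. Plasma sampled from 20 min to 30 h. Total concentration measured by HPLC-fluorescence (LOQ 50 ng/ml). Noncompartmental analysis; absolute F was calculated against the i.v. data.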

[4] = Cmax in horse at 10 mg/kg, iv after 15 mins; format: ADME, organism-based, Equus caballus; parameters: dose 10 mg/kg, route intravenous; conditions: in vivo
[5] = Oral bioavailability in horse at 20 mg/kg administered as single dose; format: ADME, organism-based, Equus caballus; conditions: in vivo; in short: as §2
[6] = Solubility at pH 2.3 to 9.2; format: physicochemical; conditions: buffer
[7] = Distribution coefficient, log P of the compound; format: physicochemical; conditions: octanol/water
[8] = Cmax in iv dosed adult horse; format: ADME, organism-based, Equus caballus; parameters: route intravenous; conditions: in vivo
[9] = Mean residence time in iv dosed adult horse; format: ADME, organism-based, Equus caballus; conditions: in vivo
[10] = Total Cmax in horse at 10 mg/kg, iv after 1 hr by two-compartmental study; format: ADME, organism-based, Equus caballus; parameters: dose 10 mg/kg, route intravenous; conditions: in vivo
Equus caballus [11] = assay: fCmax in horse at 10 mg/kg, iv after 1 hr by three-compartmental study; format: ADME, organism-based; parameters: dose 10 mg/kg, route intravenous; conditions: in vivo
Equus caballus [12] = assay: fAUC in horse at 10 mg/kg, iv after 1 hr by three-compartmental study; format: ADME, organism-based; parameters: dose 10 mg/kg, route intravenous; conditions: in vivo
[13] = Total mean residence time in horse at 10 mg/kg, iv after 1 hr by two-compartmental study; format: ADME, organism-based, Equus caballus; parameters: dose 10 mg/kg, route intravenous; conditions: in vivo
[14] = Free mean residence time in horse at 10 mg/kg, iv after 1 hr by three-compartmental study; format: ADME, organism-based, Equus caballus; parameters: dose 10 mg/kg, route intravenous; conditions: in vivo
Equus caballus [15] = assay: fCmax in horse at 20 mg/kg, po administered as single dose; format: ADME, organism-based; parameters: dose 20 mg/kg, route oral; conditions: in vivo
In short: (§3)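 Horses (six, A–F) were dosed once intragastrically by nasogastric tube with 20 mg/kg of crushed tablets suspended in 100 ml tap water, followed by a ≥200 ml water flush. Heparinized plasma was sampled at 0 and from 20 min to 30 h and stored at –70°C. Unbound drug was isolated by 30 kDa ultrafiltration with ganciclovir internal standard and measured by LC-MS/MS (LOQ 5 ng/ml). Parameters were derived noncompartmentally.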

Equus caballus [16] = assay: fAUC in horse at 20 mg/kg, po administered as single dose; format: ADME, organism-based; parameters: dose 20 mg/kg, route oral; conditions: in vivo; in short: as §3

SMILES	EC50 (Equid alphaherpesvirus 1) [µg/mL]	Activity (Equus caballus [1])	Activity (Equus caballus [2])	concentration at 5 h [3] [ng/mL]	Cmax [4] [ng/mL]	bioavailability [5] [%]	solubility [6] [µg/mL]	logP [7]	Cmax [8] [ng/mL]	MRT [9] [h]	Cmax [10] [ng/mL]	fCmax (Equus caballus [11]) [µg/mL]	fAUC (Equus caballus [12]) [ng·h/mL]	MRT [13] [h]	MRT [14] [h]	fCmax (Equus caballus [15]) [µg/mL]	fAUC (Equus caballus [16]) [ng·h/mL]
Nc1nc2c(ncn2COCCO)c(=O)[nH]1 [ACYCLOVIR]	1.7 (≈ 7.55 µM)	Non-toxic	Non-toxic	50	46200	2.8	1000 (≈ 4440 µM)	-1.59	10400	7.09	10700	10.5	24600	5.38	23.1	0.4	3530
CC(C)[C@H](N)C(=O)OCCOCn1cnc2c(=O)[nH]c(N)nc21 [VALACYCLOVIR]	–	–	–	–	–	–	–	–	–	–	–	–	–	–	–	4.76	14900
